# Assay outcomes deposited in PubChem by Broad Institute.
# FN deposit inh: fibronectin deposition inhibition; inhibition, % at 12.6 µM; hit rate 0.086% among 350,000; AH1F fibroblasts, Alexa488-fibronectin deposition fluorescence, overnight; AID 743247;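 active = mean inhibition across replicates of 30% or more, regardless of how many single replicates reach that level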;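 also: positive control wells lacked labelled fibronectin entirely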
#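 Material: AH1F fibroblast monolayer depositing Alexa488-labelled fibronectin into matrix / Amount: 10000 AH1F cells per well / Signal: fluorescence 485/525 nm / Medium: DMEM, 2% serum / Compound: single dose, pinned / Incubation: 1 h cell adhesion before compound, then overnight fibronectin incubation / Reagent: Alexa488-FN, 24 nM final / Read-out: inhibition of fibronectin deposition signal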
# FGF22 binding: FGF22 (human) thermal shift binding; hit rate 1.5% among 340,000; Q9HCT0; recombinant FGF22 thermal shift, SYPRO orange fluorescence; percent of sucrose octasulfate shift, DMSO zero; activity (Tm shift, normalised), % at 9.99 µM;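 active = mean Tm shift, scaled 0 neutral to 100 positive control, at about 1.3% or above, every replicate too, limit read from the data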
# Target sequence (Q9HCT0 whole entry, looked up): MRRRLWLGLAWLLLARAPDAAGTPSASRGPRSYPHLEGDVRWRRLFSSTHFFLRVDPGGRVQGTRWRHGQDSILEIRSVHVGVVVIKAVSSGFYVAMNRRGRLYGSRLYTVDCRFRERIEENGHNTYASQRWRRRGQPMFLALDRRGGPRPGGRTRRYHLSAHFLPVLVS
# SIRT5 inh: sirtuin-5 (human) deacylase inhibition | inhibition, % at 15 µM | Q9NXA8 | AID 652115 | Purified SirT5, succinyl-peptide AMC, trypsin-coupled fluorescence | hit rate 1.1% among 330,000; in the data active = inhibition above about 15%
# Target sequence (Q9NXA8 whole entry, looked up): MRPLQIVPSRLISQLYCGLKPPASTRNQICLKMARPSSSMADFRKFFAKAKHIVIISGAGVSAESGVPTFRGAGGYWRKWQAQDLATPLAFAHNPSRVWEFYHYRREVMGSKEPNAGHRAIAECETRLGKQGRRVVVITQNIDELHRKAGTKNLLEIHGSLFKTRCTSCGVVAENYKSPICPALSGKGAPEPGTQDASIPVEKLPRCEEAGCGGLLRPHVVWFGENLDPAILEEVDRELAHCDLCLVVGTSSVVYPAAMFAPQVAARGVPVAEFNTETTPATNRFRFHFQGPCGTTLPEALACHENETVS
# E-sel inducer: E-selectin induction on HUVECs; P16581; HUVEC E-selectin immunofluorescence imaging; normalized: neutral wells 0, TNF-alpha wells 100; activation, % at 7.58 µM; hit rate 0.37% among 260,000; AID 686992;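 active = mean E-selectin-positive cell signal at least 10% of the positive control, reached in at least 60% of replicates, without over 20% cell loss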
#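 Test system: HUVEC; input: 3,000 HUVEC/well; measured by: immunofluorescence imaging; read-out: % PE-positive cells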
# C2C12 statin: protects C2C12 myotubes from simvastatin toxicity; ATP luminescence, 48 h; scaled: DMSO 0, geranylgeraniol control 100; rescue of ATP level, % at 7.49 µM; hit rate 0.78% among 330,000; AID 602340;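 active = mean ATP rescue above about 67%, or every replicate alone reaching that limit, limit read from the data, passing the limit was not always enough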;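 also: myotubes were challenged with 10 µM simvastatin during compound exposure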
# rRNA inh HTS: selective bacterial rRNA inhibition in E. coli | E. coli WT GFP vs humanized-ribosome RFP mutants, fluorescence, 24 h; active compounds read low; DMSO median 0, no signal -100 | GFP signal change (wild-type ribosome), % (no concentration beside the values) | hit rate 1.6% among 350,000 | AID 720706;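 active = significant combined selectivity score with lowered wild-type GFP, culture density cut under 30%, mutant RFP and density less affected; inactive = any of these conditions unmet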
# Starred values were filed as active, the others as inactive; ? = inconclusive; nt = not tested or not shown. Only some compounds are listed: those with a hit (about 4% of all), similar ones and a draw of the others.
SMILES,FN deposit inh,FGF22 binding,SIRT5 inh,E-sel inducer,C2C12 statin,rRNA inh HTS
Nc1nccc(-c2cccs2)n1,nt,43.4*,1.7,nt,nt,10.5
C[C@@H]1CN([C@@H](C)CO)C(=O)c2cc(NC(=O)Nc3ccc(F)cc3)ccc2O[C@@H]1CN(C)S(=O)(=O)c1ccc(Cl)cc1,11.9,0.0,19.0*,0.2,-8.1,1.8
C[C@@H]1CN([C@H](C)CO)C(=O)c2cc(NC(=O)Cc3ccccc3)ccc2O[C@@H](C)CCCCO[C@@H]1CN(C)S(=O)(=O)c1ccc(F)cc1,6.0,-0.3,nt,-0.1,55.5,2.1
O=C(CN1CCN(Cc2ccc(Cl)cc2)C1=O)NCc1cccs1,7.2,43.9*,0.4,0.6,4.9,-3.1
COC(=O)C[C@@H]1CC[C@@H](NC(=O)Nc2ccc(C(F)(F)F)cc2)[C@@H](CO)O1,-5.9,-0.1,4.0,0.0,-11.4,-6.7
CC(=O)N[C@@H]1CC[C@@H](CC(=O)NCc2ccc(Cl)cc2)O[C@@H]1CO,nt,0.3,-0.8,-0.1,5.0,2.7
CC1(C)C(Cl)C(=O)C(C(=O)c2ccccc2)C(=O)C1Cl (centres undefined),-3.9,0.0,94.1*,nt,6.7,2.8
O=C(COC(=O)c1ccc(Br)o1)Nc1ccc2[nH]c(=O)[nH]c2c1,2.2,0.0,-2.1,26.7*,9.1,6.3
O=C(COc1ccc(Cl)cc1)NCCCNC(=O)c1cnccn1,-2.5,-0.1,-2.9,34.1*,-9.9,3.9
COc1ccc(NC(=O)Nc2ccc3c(c2)C(=O)N([C@H](C)CO)C[C@H](C)[C@H](CN(C)C(=O)C2CCCCC2)OCCCC[C@@H](C)O3)cc1,nt,-0.2,1.1,0.4,-10.6,3.0
CC(C)NC(=O)NCC[C@@H]1CC[C@@H](NS(=O)(=O)c2ccccc2)[C@@H](CO)O1,nt,nt,2.4,-0.4,nt,-0.3
NC(=O)C1CCN(C(=O)CNC(=O)c2ccc(F)cc2)CC1,5.7,43.7*,nt,0.4,nt,-4.2
Cc1ccccc1OCCSCc1nc2ccccc2[nH]1,-6.0,-0.3,3.4,nt,nt,-47.5
O=C([C@H]1[C@H](CO)[C@H]2Cn3c(cccc3=O)[C@@H]1N2CC1CCCCC1)N1CCOCC1,nt,-0.2,3.8,0.1,-8.5,0.9
C[C@H](CO)N1C[C@H](C)[C@@H](CN(C)Cc2ccc(-c3ccccc3)cc2)Oc2ccc(NC(=O)Nc3cccc4ccccc34)cc2C1=O,nt,0.9,5.8,-0.1,55.8,2.9
COc1ccc(C(=O)c2cc([N+](=O)[O-])ccc2N2CCOCC2)cc1,-32.8,-0.2,3.1,4.5,nt,-19.1*
COCCNC(=O)C[C@@H]1CC[C@@H]2[C@H](COC[C@H](O)CN2Cc2cccc(-c3ccncc3)c2)O1,-30.4,-0.2,12.7,0.0,60.2,-2.6
CO[C@H]1CN(C)C(=O)c2cc(NC(C)=O)ccc2OC[C@@H](C)N(CCC(F)(F)F)C[C@H]1C,-3.9,-0.2,16.0*,-0.2,4.6,3.1
Cn1c(=O)c2c(nc(SCCN3CCOCC3)n2Cc2ccccc2Cl)n(C)c1=O,6.2,-0.2,-0.1,-0.3,7.9,nt
CNC[C@@H]1Oc2cc(C#CCOC)ccc2S(=O)(=O)N([C@@H](C)CO)C[C@H]1C,nt,0.3,2.5,4.6,-18.8,2.3
CC1=C(C(=O)OCc2ccccc2)C(c2ccc(-c3ccccc3)cc2)NC(=O)N1CCCC(=O)O (centres undefined),1.1,0.3,nt,0.0,nt,5.2
Cc1ccc(/C=C/C(=O)O)cc1S(=O)(=O)N1CCc2ccccc2C1,-7.5,43.3*,0.8,nt,3.7,-19.8
COCCNCC(=O)Nc1ccc(C)c(S(=O)(=O)N2CCCCC2)c1,-1.2,0.2,-5.6,2.5,nt,2.6
O=C(CSC1=NNC(c2ccccn2)S1)Nc1ccccc1 (centres undefined),6.9,-0.1,-5.7,3.6,nt,-19.4*
Cc1nn(C)cc1C(C(=O)NC1CCCCC1)N(CCc1ccccc1)C(=O)c1cnccn1 (centres undefined),5.6,43.3*,3.4,-2.9,nt,2.8
SMILES,FN deposit inh,FGF22 binding,SIRT5 inh,E-sel inducer,C2C12 statin,rRNA inh HTS
Cc1ccccc1CS(=O)(=O)c1ncc(Cl)c(C(=O)Nc2ccc(F)cc2)n1,39.5*,0.0,-0.9,?,-47.5,13.4
CCOc1ccc(S(=O)(=O)Nc2ccccc2SC)cc1,-1.0,nt,nt,nt,7.3,nt
COC(=O)c1c(N2C(=O)Nc3ccccc3N2O)sc(C)c1C,-2.8,43.2*,3.9,2.7,-3.1,-0.9
CCc1cc2c(=O)c(-c3nc4ccccc4n3C)coc2c(CN2CCOCC2)c1O,-5.1,0.2,-5.2,nt,nt,8.6
Cc1cccc(N2CCN(C(=O)CCc3nc4ccccc4[nH]3)CC2C)c1 (centres undefined),-2.2,-0.3,16.9*,-0.1,-5.7,5.2
O=S(=O)(NCc1cccnc1)c1ccc(Br)c2ccccc12,3.1,0.0,nt,0.1,10.2,-9.0
C[C@@H]1CN([C@@H](C)CO)C(=O)c2cc(-c3cccnc3)cnc2O[C@H]1CN(C)C(=O)c1ccccc1F,nt,0.0,-0.4,0.5,-2.4,-0.3
CCC(C)(C)n1nnnc1C(c1cc2cc(C)ccc2[nH]c1=O)N1CCCc2ccccc21 (centres undefined),nt,-0.2,17.3*,nt,-0.2,-0.1
CC(=O)N[C@H]1CC[C@@H](CCNC(=O)C2CCCC2)O[C@@H]1CO,nt,0.0,-3.5,-0.2,0.4,2.5
Cc1nc(N2CCC3(CC2)OCCO3)c2nnn(Cc3ccccc3F)c2n1,nt,nt,nt,nt,129.6*,nt
COc1ccc2c3c(n(C)c2c1)[C@H](CO)N(C(=O)c1ccccn1)CC31CCN(C)CC1,nt,nt,nt,nt,nt,3.8
O=C(c1cnc2n(c1=O)CCS2)N1CCN(c2ccc([N+](=O)[O-])cc2)CC1,-3.9,-0.1,5.4,nt,-0.9,-5.2
COc1ccc(CCNC(=O)c2n[nH]c(=O)c3ccccc23)cc1,nt,nt,nt,nt,3.8,nt
COc1ccccc1-c1cccc(-c2nc(C(=O)Nc3nccs3)cc3c2[C@@H](CCO)N(C(=O)CC2CC2)C3)c1,14.5,0.3,15.7*,-0.2,nt,-1.8
CCOC(=O)C(C)OC(=O)C1=C(C)NC(=O)NC1c1ccc2c(c1)OCO2 (centres undefined),-1.1,-0.2,20.2*,nt,-3.4,5.2
CCOc1ccc(CCNC(=O)c2ccc(CS(=O)Cc3ccc(Cl)cc3)o2)cc1OCC (centres undefined),5.2,-0.1,0.5,0.1,-1.8,-31.9*
Cc1ccc(-n2cccc2/C=C2/C(=N)N3C(=NC2=O)SN=C3S(C)(=O)=O)cc1Cl,7.4,nt,nt,-1.2,nt,nt
